# Active and inactive are the calls of the source. The calls are words filed in the database; no cut-off is given here.
# How the values were obtained:
# BMDM [1] = assay: Antiinflammatory activity in LPS-induced C57BL/6J mouse BMDM cells assessed as suppression of M1 macrophage-stimulated Th17 cell population by measuring decrease in Il17 level at 300 nM measured after 48 hrs by ELISA; type: functional, cell-based
# Procedure, shortened: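 Supernatant collected from the 72 h coculture of CFSE-labelled naïve CD4+ T cells (anti-CD3/anti-CD28, 500 ng/ml each, 1:1) with BMDMs pretreated 48 h with 50 ng/ml LPS plus 300 nM compound. IFN-γ or IL-17A quantified by ELISA. Mean ± SEM, at least three independent experiments.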
# [2] = AUC (0 to t) in Sprague-Dawley rat at 50 mg/kg, po administered as single dose via gavage by LC/MS analysis; type: ADME, organism-based; conditions: in vivo
# Procedure, shortened: (§1)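 Single dose in rats; venous blood (100 µL) drawn at 0, 0.5, 1, 2, 4, 8 and 12 h, plasma separated by centrifugation and held at -20 °C. Compound measured by LC/MS; Cmax, Tmax, t1/2 and AUC derived from the concentration–time data.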
# RAW264.7 [3] = assay: Modulation of M1 polarization in mouse RAW264.7 cells assessed as change in Mcp1 mRNA expression at 300 nM measured after 24 hrs by qRT-PCR analysis relative to control; type: functional, cell-based; conditions: RAW264.7, 24 h, read-out: FC
# Procedure, shortened: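 RAW264.7 cells (DMEM, 10% FBS) exposed 24 h to 300 nM compound alone; LPS 50 ng/ml as positive control. Mcp1 mRNA by qRT-PCR; fold change = dosed group level / control group level.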
# BMDM [4] = assay: Inhibition of LPS-induced M1 polarization in C57BL/6J mouse BMDM cells assessed as down regulation of CD86 mRNA expression at 300 nM measured after 24 hrs by qRT-PCR analysis; type: functional, cell-based
# Procedure, shortened: (§2)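 BMDMs pre-incubated 24 h with 50 ng/ml LPS to induce M1, then treated 24 h with 300 nM compound. Total RNA extracted with Trizol; Mcp1, Inos and Cd86 mRNA measured by qRT-PCR. Mean ± SEM.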
# RAW264.7 [5] = assay: Inhibition of M1 polarization in mouse RAW264.7 cells assessed as down regulation of CD80 mRNA expression at 300 nM measured after 24 hrs by qRT-PCR analysis; type: functional, cell-based
# RAW264.7 [6] = assay: Inhibition of M1 polarization in mouse RAW264.7 cells assessed as down regulation of TNFSF15 mRNA expression at 300 nM measured after 24 hrs by qRT-PCR analysis; type: functional, cell-based
# RAW264.7 [7] = assay: Inhibition of M1 polarization in mouse RAW264.7 cells assessed as down regulation of IL1R2 mRNA expression at 300 nM measured after 24 hrs by qRT-PCR analysis; type: functional, cell-based
# Mus musculus [8] = assay: (§3) Inhibition of M1 polarization in C57BL/6J mouse model of MOG (35 to 55 residues)/pertussis toxin/complete Freund's adjuvant-induced experimental allergic encephalomyelitis assessed as CD86 level in draining lymph nodes at 200 mg/kg, ig administered daily starting from 7 days post-immunization measured after 13 to 19 days post-immunization by flow cytometry analysis (reference value: 18.4%); type: functional; design: scale not given: the % may be the effect or the level left
# Procedure, shortened: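 MOG35-55/CFA EAE mice were dosed daily in saline from day 7 and sampled between days 13 and 19. Cells came from spleen and dLN by mechanical dissociation and from CNS by collagenase IV/Percoll. They were stained for F4/80 with CD206 (M2) or CD86 (M1), and each was read by flow cytometry as a percentage of total F4/80+ macrophages.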
# BMDM [9] = assay: Modulation of M2 polarization in C57BL/6J mouse BMDM cells assessed as up regulation of Arg1 expression at 300 nM measured after 4 to 24 hrs by Western blot analysis; type: functional, cell-based
# Procedure, shortened: (§4)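 BMDMs lysed in pH 7.6 buffer with 1% Triton X-100, phosphatase inhibitor and 1 mM PMSF. Proteins separated by SDS-PAGE, blotted to PVDF and probed with anti-Arg-1, anti-Ym1 or anti-TNF-α, then ECL detection; GAPDH as loading control.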
# BMDM [10] = assay: Inhibition of LPS-induced M1 polarization in C57BL/6J mouse BMDM cells assessed as down regulation of Mcp1 mRNA expression at 300 nM measured after 24 hrs by qRT-PCR analysis; type: functional, cell-based; procedure, shortened: as §2
# BMDM [11] = assay: Modulation of M2 polarization in C57BL/6J mouse BMDM cells assessed as up regulation of YM1 expression at 300 nM measured after 4 to 24 hrs by Western blot analysis; type: functional, cell-based; procedure, shortened: as §4
# Mus musculus [12] = assay: as §3, with “Antiinflammatory activity” for “Inhibition of M1 polarization”, “effect on dendritic cell population” for “CD86 level”, “nodes by measuring change in CD11c level” for “nodes”, “analysis” for “analysis (reference value: 18.4%)”; type: functional, organism-based
# Procedure, shortened: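 MOG35-55/CFA EAE mice were dosed daily in saline from day 7 and sampled between days 13 and 19. Spleens and dLNs were mechanically dissociated to single cells. CNS cells came from collagenase IV digestion and a 70%/30% Percoll gradient. Cells were surface-stained with fluorochrome antibodies, including CD4, CD11b, CD11c and MHC-II, and analysed by flow cytometry.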
# Mus musculus [13] = assay: (§5) Antiinflammatory activity in C57BL/6J mouse model of MOG (35 to 55 residues)/pertussis toxin/complete Freund's adjuvant-induced experimental allergic encephalomyelitis assessed as reduction in demyelination in spinal cord at 200 mg/kg, ig administered daily starting from 7 days post-immunization measured after 14 days post-immunization by LFB staining based microscopic analysis; type: functional, organism-based
# Procedure, shortened: (§6)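 EAE mice dosed daily in saline from day 7 were perfused with PBS and fixed in 4% PFA on day 14; spinal cords were taken. For LFB, frozen OCT sections sat 3 h in 0.1% Luxol Fast Blue at 56-60°C, were differentiated in 0.05% lithium carbonate for 10-12 s, cleared in 70% ethanol, dehydrated and mounted. For H&E, paraffin sections were stained to assess inflammation.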
# [14] = Ratio of AUC (0 to t) to AUC (0 to infinity) in Sprague-Dawley rat at 50 mg/kg, po administered as single dose via gavage; type: ADME, organism-based; conditions: in vivo
# RAW264.7 [15] = assay: Modulation of M2 polarization in mouse RAW264.7 cells assessed as up regulation of CCR7 mRNA expression at 300 nM measured after 24 hrs by qRT-PCR analysis; type: functional, cell-based
# Mus musculus [16] = assay: as §5, with “H and E” for “LFB”; type: functional, organism-based; procedure, shortened: as §6
# [17] = AUC (0 to infinity) in Sprague-Dawley rat at 50 mg/kg, po administered as single dose via gavage by LC/MS analysis; type: ADME, organism-based; design: dose 50 mg/kg, time infinity, route oral; conditions: in vivo; procedure, shortened: as §1
# BMDM [18] = assay: Inhibition of LPS-induced M1 polarization in C57BL/6J mouse BMDM cells assessed as down regulation of CD86 expression at 300 nM measured after 24 hrs by FACS analysis; type: functional, cell-based
# Procedure, shortened: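 BMDMs pretreated with 50 ng/ml LPS for 24 h, then given compound (300 nM, or a range of concentrations) for 24 h. Stained for F4/80 and CD86; % CD86+F4/80+ cells read by flow cytometry. Mean ± SEM, at least three independent experiments.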
# [19] = Tmax in Sprague-Dawley rat at 10 mg/kg, iv administered as single dose by LC/MS analysis; type: ADME, organism-based; conditions: in vivo; procedure, shortened: as §1
# BMDM [20] = assay: Modulation of M1 polarization in C57BL/6J mouse BMDM cells assessed as up regulation of TNFalpha expression at 300 nM measured after 4 to 24 hrs by Western blot analysis; type: cell-based; conditions: 0.3 µM; procedure, shortened: as §4
smiles,measurement,setting,value
Cl.Cn1ncc(Cl)c1-c1ccc(C(=O)N[C@@H]2CNCC[C@H]2c2cccc(F)c2)cc1,Activity,BMDM [1],Active
same,AUC(0-t),[2],4670 ng·h/mL
same,fold induction at 0.3 µM,RAW264.7 [3],1.47
same,inhibition,BMDM [4],Active
same,inhibition,RAW264.7 [5],Active
same,inhibition,RAW264.7 [6],Active
same,inhibition,RAW264.7 [7],Active
same,Activity,Mus musculus [8],11.5%
same,Activity,BMDM [9],Active
same,inhibition,BMDM [10],Active
same,Activity,BMDM [11],Active
same,Activity,Mus musculus [12],inactive
same,Activity,Mus musculus [13],Active
same,Ratio AUC,[14],98.425%
same,Activity,RAW264.7 [15],Active
same,Activity,Mus musculus [16],Active
same,AUC(0-inf),[17],4740 ng·h/mL
same,inhibition,BMDM [18],Active
same,Tmax,[19],4.98 min
same,Activity,BMDM [20],Non-Toxic
